One block for each compound: values may come before it.
Legend:
[1] = biological target: T1, Poly [ADP-ribose] polymerase 1 (Homo sapiens, UniProt P09874); test: Inhibition of PARP1 by scintillation counting
[2] = Volume of distribution in CD1 mouse at 3.0 mg/kg, iv; assay type: ADME, organism-based; design: dose 3 mg/kg, route intravenous; settings: in vivo
Summary of the method: (§1)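 Male CD-1 mice (26-30 g) were dosed iv via the tail vein or po by gavage. Blood was taken by cardiac puncture after CO₂ asphyxiation at set times. Plasma proteins were precipitated with acidified methanol. Samples were quantified by LC-ESI-MS against external standards from spiked control plasma.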

[3] = Oral bioavailability in CD1 mouse at 10 mg/kg; assay type: ADME, organism-based; settings: in vivo; summary of the method: as §1
[4] = Clearance in CD1 mouse at 3.0 mg/kg, iv; assay type: ADME, organism-based; design: dose 3 mg/kg, route intravenous; settings: in vivo; summary of the method: as §1
[5] = Half life in CD1 mouse at 3.0 mg/kg, iv; assay type: ADME, organism-based; design: dose 3 mg/kg, route intravenous; settings: in vivo; summary of the method: as §1
[6] = AUC in CD1 mouse at 3.0 mg/kg, iv; assay type: ADME, organism-based; design: dose 3 mg/kg, route intravenous; settings: plasma; summary of the method: as §1
[7] = biological target: T1, Poly [ADP-ribose] polymerase 1; test: Inhibition of PARP1 in human C41 cells after 30 mins by cell-based assay
[8] = Cmax in CD1 mouse at 10 mg/kg, po; assay type: ADME, organism-based; design: dose 10 mg/kg, route oral; settings: in vivo; summary of the method: as §1
[9] = AUC in CD1 mouse at 10 mg/kg, po; assay type: ADME, organism-based; design: dose 10 mg/kg, route oral; settings: plasma; summary of the method: as §1
[10] = system: B16-F10; test: Antitumor activity against mouse B16F10 cells implanted in C57BL/6 mouse at 60 mg/kg, po BID for 5 days measured on day 12 in presence of DNA alkylating agent temozolomide; assay type: functional; settings: read-out: TGI
Summary of the method: (§2)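 B16F10 syngeneic model: cells in Matrigel (1:1) were injected sc into the flank at 6 × 10⁴ cells per mouse. Recipients were female C57BL/6 mice, 6-8 weeks old, 18-20 g. Temozolomide was given po q.d. at 50 mg/kg/day for 5 consecutive days. Over the same period the PARP inhibitor was given po b.i.d. Read-out was relative tumor growth inhibition on the stated day.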

[11] = system: B16-F10; test: Antitumor activity against mouse B16F10 cells implanted in C57BL/6 mouse at 60 mg/kg, po BID for 5 days measured on day 19 in presence of DNA alkylating agent temozolomide; assay type: functional; settings: read-out: TGI; summary of the method: as §2
[12] = system: B16-F10; test: Antitumor activity against mouse B16F10 cells implanted in C57BL/6 mouse at 30 mg/kg, po BID for 5 days measured on day 12 in presence of DNA alkylating agent temozolomide; assay type: functional; settings: read-out: TGI; summary of the method: as §2
[13] = system: B16-F10; test: Antitumor activity against mouse B16F10 cells implanted in C57BL/6 mouse at 10 mg/kg, po BID for 5 days measured on day 12 in presence of DNA alkylating agent temozolomide; assay type: functional; settings: read-out: TGI; summary of the method: as §2
[14] = system: B16-F10; test: Antitumor activity against mouse B16F10 cells implanted in C57BL/6 mouse at 30 mg/kg, po BID for 5 days measured on day 19 in presence of DNA alkylating agent temozolomide; assay type: functional; settings: read-out: TGI; summary of the method: as §2
[15] = system: B16-F10; test: Antitumor activity against mouse B16F10 cells implanted in C57BL/6 mouse at 10 mg/kg, po BID for 5 days measured on day 19 in presence of DNA alkylating agent temozolomide; assay type: functional; settings: read-out: TGI; summary of the method: as §2
[16] = system: B16-F10; test: Antitumor activity against mouse B16F10 cells implanted in C57BL/6 mouse at 3 mg/kg, po BID for 5 days measured on day 19 in presence of DNA alkylating agent temozolomide; assay type: functional; settings: read-out: TGI
[17] = system: B16-F10; test: Antitumor activity against mouse B16F10 cells implanted in C57BL/6 mouse at 3 mg/kg, po BID for 5 days measured on day 16 in presence of DNA alkylating agent temozolomide; assay type: functional; settings: read-out: TGI
[18] = system: B16-F10; test: Antitumor activity against mouse B16F10 cells implanted in C57BL/6 mouse at 10 mg/kg, po BID for 5 days measured on day 16 in presence of DNA alkylating agent temozolomide; assay type: functional; settings: B16-F10, read-out: TGI; summary of the method: as §2
[19] = system: B16-F10; test: Antitumor activity against mouse B16F10 cells implanted in C57BL/6 mouse at 30 mg/kg, po BID for 5 days measured on day 16 in presence of DNA alkylating agent temozolomide; assay type: functional; settings: B16-F10, read-out: TGI; summary of the method: as §2
[20] = system: B16-F10; test: Antitumor activity against mouse B16F10 cells implanted in C57BL/6 mouse at 50 mg/kg, po QD for 5 days measured on day 12; assay type: functional; settings: read-out: TGI
[21] = system: B16-F10; test: Antitumor activity against mouse B16F10 cells implanted in C57BL/6 mouse at 50 mg/kg, po QD for 5 days measured on day 16; assay type: functional; settings: read-out: TGI

T1 sequence (P09874 whole entry): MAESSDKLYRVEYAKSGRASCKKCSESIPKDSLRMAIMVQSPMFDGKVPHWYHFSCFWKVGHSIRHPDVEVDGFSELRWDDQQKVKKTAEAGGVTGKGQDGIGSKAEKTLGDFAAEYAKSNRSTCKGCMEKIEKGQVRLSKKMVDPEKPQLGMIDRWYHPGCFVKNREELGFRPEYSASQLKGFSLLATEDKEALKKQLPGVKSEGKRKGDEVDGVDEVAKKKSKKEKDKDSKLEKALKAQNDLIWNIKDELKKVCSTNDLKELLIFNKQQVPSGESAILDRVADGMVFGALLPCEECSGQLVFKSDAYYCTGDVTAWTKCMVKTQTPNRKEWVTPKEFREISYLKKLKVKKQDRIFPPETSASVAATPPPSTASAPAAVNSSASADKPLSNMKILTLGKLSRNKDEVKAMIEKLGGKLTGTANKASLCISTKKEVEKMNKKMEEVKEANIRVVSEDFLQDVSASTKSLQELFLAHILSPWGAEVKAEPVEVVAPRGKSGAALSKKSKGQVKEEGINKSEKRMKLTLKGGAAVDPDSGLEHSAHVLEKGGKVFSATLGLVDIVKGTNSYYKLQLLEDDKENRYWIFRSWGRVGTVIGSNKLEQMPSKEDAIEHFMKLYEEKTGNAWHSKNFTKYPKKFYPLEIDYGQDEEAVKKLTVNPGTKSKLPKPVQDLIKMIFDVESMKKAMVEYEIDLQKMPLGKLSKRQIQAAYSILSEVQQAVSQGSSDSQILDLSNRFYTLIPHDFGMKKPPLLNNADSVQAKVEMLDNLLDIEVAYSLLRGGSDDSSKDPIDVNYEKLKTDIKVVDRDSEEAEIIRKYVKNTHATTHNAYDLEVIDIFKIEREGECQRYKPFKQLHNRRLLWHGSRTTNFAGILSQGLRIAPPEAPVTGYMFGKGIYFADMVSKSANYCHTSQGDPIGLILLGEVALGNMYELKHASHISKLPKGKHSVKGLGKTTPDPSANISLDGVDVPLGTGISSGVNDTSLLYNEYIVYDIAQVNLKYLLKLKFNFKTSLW

Structure (SMILES): NC(=O)c1cccc2[nH]c(-c3ccc(-c4ncc[nH]4)cc3)nc12
Ki [1]: 2.2 nM
Vd [2]: 26 L/kg
bioavailability [3]: 0%
clearance [4]: 533 mL/min/kg
half-life [5]: 33.6 min
AUC [6]: 0.31 µM·h
EC50 [7]: 2.2 nM

Structure (SMILES): NC(=O)c1cccc2[nH]c(-c3ccc(-c4cnco4)cc3)nc12
Cmax [8]: 70 nM
Ki [1]: 0.76 nM
Vd [2]: 26 L/kg
bioavailability [3]: 6%
clearance [4]: 300 mL/min/kg
AUC [9]: 0.11 µM·h
half-life [5]: 58.2 min
AUC [6]: 0.54 µM·h
EC50 [7]: 0.99 nM

Structure (SMILES): NC(=O)c1cccc2[nH]c(-c3ccc(-c4nnn[nH]4)cc3)nc12
Ki [1]: 20 nM

Ki [1]: 10 nM
EC50 [7]: > 1000 nM
Structure (SMILES): NC(=O)c1cccc2[nH]c(-c3ccc(-c4ccno4)cc3)nc12

Cmax [8]: 2700 nM
Ki [1]: 1 nM
Vd [2]: 1.7 L/kg
bioavailability [3]: 41%
clearance [4]: 55 mL/min/kg
AUC [9]: 4 µM·h
half-life [5]: 21.6 min
AUC [6]: 3 µM·h
EC50 [7]: 3.7 nM
Structure (SMILES): NC(=O)c1cccc2[nH]c(-c3ccc(-c4nnco4)cc3)nc12
inhibition in vivo at 60 mg/kg [10]: 67%
inhibition in vivo at 60 mg/kg [11]: 81%
inhibition in vivo at 30 mg/kg [12]: 59%
inhibition in vivo at 10 mg/kg [13]: 57%
inhibition in vivo at 30 mg/kg [14]: 72%
inhibition in vivo at 10 mg/kg [15]: 53%

Ki [1]: 6.8 nM
EC50 [7]: 20 nM
Structure (SMILES): NC(=O)c1cccc2[nH]c(-c3ccc(-c4cn5ccc(C(F)(F)F)cc5n4)cc3)nc12

Ki [1]: 3.8 nM
EC50 [7]: 328 nM
Structure (SMILES): NC(=O)c1cccc2[nH]c(-c3ccc(-c4nc(=S)o[nH]4)cc3)nc12

Cmax [8]: 2200 nM
Vd [2]: 7.3 L/kg
bioavailability [3]: 73%
clearance [4]: 147 mL/min/kg
AUC [9]: 2.7 µM·h
half-life [5]: 34.8 min
AUC [6]: 1.1 µM·h
Structure (SMILES): NC(=O)c1cccc2[nH]c(-c3ccc(-c4cccnc4)cc3)nc12

Ki [1]: 2.2 nM
EC50 [7]: 26 nM
Structure (SMILES): NC(=O)c1cccc2[nH]c(-c3ccc(-c4csc(N)n4)cc3)nc12

Structure (SMILES): NC(=O)c1cccc2[nH]c(-c3ccc(-c4cscn4)cc3)nc12
Ki [1]: 1.7 nM
EC50 [7]: 3.7 nM

Structure (SMILES): NC(=O)c1cccc2[nH]c(-c3ccc(-c4cnc[nH]4)cc3)nc12
Ki [1]: 1.2 nM
EC50 [7]: 3.7 nM

Cmax [8]: 1800 nM
Vd [2]: 6.6 L/kg
bioavailability [3]: 141%
clearance [4]: 123 mL/min/kg
AUC [9]: 6.1 µM·h
half-life [5]: 37.2 min
AUC [6]: 1.3 µM·h
Structure (SMILES): NC(=O)c1cccc2[nH]c(-c3ccc(-c4ccccn4)cc3)nc12
inhibition in vivo at 3 mg/kg [16]: 23%
inhibition in vivo at 3 mg/kg [17]: 66%
inhibition in vivo at 10 mg/kg [18]: 83%
inhibition in vivo at 30 mg/kg [14]: 70%
inhibition in vivo at 10 mg/kg [15]: 32%
inhibition in vivo at 30 mg/kg [19]: 72%

Structure (SMILES): NC(=O)c1cccc2[nH]c(-c3ccc(-c4n[nH]c(=O)o4)cc3)nc12
Ki [1]: 1.6 nM
EC50 [7]: 64 nM

Cmax [8]: 760 nM
Vd [2]: 5.9 L/kg
bioavailability [3]: 44%
clearance [4]: 167 mL/min/kg
AUC [9]: 1.4 µM·h
half-life [5]: 24 min
AUC [6]: 0.94 µM·h
Structure (SMILES): NC(=O)c1cccc2[nH]c(-c3ccc(-c4ccncc4)cc3)nc12

Ki [1]: 2 nM
EC50 [7]: 71 nM
Structure (SMILES): NC(=O)c1cccc2[nH]c(-c3ccc(-c4ccccc4)cc3)nc12

Structure (SMILES): NC(=O)c1cccc2[nH]c(-c3ccc(-c4cn5ccccc5n4)cc3)nc12
Ki [1]: 2.9 nM
EC50 [7]: 20 nM

Structure (SMILES): NC(=O)c1cccc2[nH]c(-c3ccc(-c4nc(=O)o[nH]4)cc3)nc12
Ki [1]: 16 nM

Structure (SMILES): Cn1ccc(-c2ccc(-c3nc4c(C(N)=O)cccc4[nH]3)cc2)n1
Ki [1]: 4.5 nM
EC50 [7]: 20 nM

Structure (SMILES): Cc1noc(-c2ccc(-c3nc4c(C(N)=O)cccc4[nH]3)cc2)n1
Ki [1]: 4 nM
EC50 [7]: 9.1 nM

Structure (SMILES): NC(=O)c1cccc2[nH]c(-c3ccc(-c4nsc(=O)[nH]4)cc3)nc12
Ki [1]: 5.2 nM
EC50 [7]: 461 nM

Structure (SMILES): Cc1nc(-c2ccc(-c3nc4c(C(N)=O)cccc4[nH]3)cc2)co1
Ki [1]: 2.4 nM
EC50 [7]: 18 nM

Structure (SMILES): Cn1nnc2c(C(N)=O)ncn2c1=O [TEMOZOLOMIDE]
inhibition in vivo at 50 mg/kg [20]: 43%
inhibition in vivo at 50 mg/kg [21]: 56%
